# Shown are actives, neighbours in structure and some others; about 1.6% of the full set was active somewhere.
# UHRF1 MBD2 ctr: UHRF1 methyl-DNA binding inhibition. Q96T88. UHRF1 binding to methylated oligo, TR-FRET. inhibition, % at 4.4 µM. actives 0.75% (n = 370,000). AID 687016; in the data active = inhibition above about 21%;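 note: UHRF1 SRA domain binding a hemimethylated CpG hairpin DNA probe; 0% = median of test compound wells and 100% = reference inhibitor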
# TDP2 inh: TDP2 (human) inhibition, absorbance primary screen; O95551; inhibition, % at 12.8 µM; actives 0.34% (n = 370,000); recombinant TDP2, T5PNP hydrolysis, p-nitrophenol absorbance 415 nm; AID 720702;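 active = inhibition above the mean of all tested compounds plus 3 SD, set per campaign, cut at about 25% in these data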;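 note: 0% = DMSO with enzyme and 100% = buffer with substrate but no TDP2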
# Target sequence (O95551 whole entry, looked up): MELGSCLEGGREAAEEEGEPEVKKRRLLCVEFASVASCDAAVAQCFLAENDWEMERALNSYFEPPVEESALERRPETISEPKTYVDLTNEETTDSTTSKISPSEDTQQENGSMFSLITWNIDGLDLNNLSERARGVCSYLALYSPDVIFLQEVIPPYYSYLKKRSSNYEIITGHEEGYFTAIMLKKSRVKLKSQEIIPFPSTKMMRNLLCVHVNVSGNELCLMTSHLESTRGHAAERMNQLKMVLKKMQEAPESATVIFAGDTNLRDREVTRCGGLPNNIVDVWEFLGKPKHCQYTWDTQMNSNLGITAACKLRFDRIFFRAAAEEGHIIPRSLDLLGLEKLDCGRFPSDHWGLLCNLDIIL
#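 System – recombinant human TDP2 · Amount – 120 nM TDP2 per well · Buffer or medium – Mg2+-containing Tris-HCl buffer, pH 7.5 · Reagent – T5PNP substrate, 5 mM · Dosing – 12.8 µM single point, 1% DMSO · Incubation – 2 h at 37 °C · Measured by – epi absorbance · Read-out basis – percent inhibition · Benchmarks – high control without enzyme, low control DMSO plus TDP2 · Repeats – singlicate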
# LEDGF integ inh: blocks HIV-1 LEDGF/p75-dependent DNA integration | actives 0.64% (n = 370,000) | inhibition, % at 3.7 µM | TR-FRET IN-LEDGF/p75 DNA integration, Eu/Cy5;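 active = inhibition above the screen-wide mean plus 3 SD, cut at about 13% in these data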;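 note: signal is the Cy5 over europium emission ratio at 671 and 618 nm; 0% = plate median of compound wells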
# MBD2 DNA inh: blocks human MBD2 binding to methylated DNA. Q9UBB5. TR-FRET, MBD2 binding to methylated oligonucleotide. actives 0.31% (n = 370,000). inhibition, % at 4.4 µM; in the data active = inhibition above about 13%
# * hit, by the source's call.
SMILES,UHRF1 MBD2 ctr,TDP2 inh,LEDGF integ inh,MBD2 DNA inh
CN(C)c1cccc(N(C)C)c1CNC(=O)NC(=O)c1c(F)cccc1F,28.0*,-1.6,-0.8,0.5
Cc1ccc(NC(=O)C(=O)NCC2OCCc3ccccc32)cc1 (stereo not given),57.3*,-8.0,-3.1,4.6
COc1cccc2sc3ccc(NCCC4CCCN4C)cc3c(=O)c12 (stereo not given),-16.6,3.2,-2.1,-6.2
COc1ccc2c(c1)O/C(=C\c1ccco1)C2=O,-5.8,-10.3,2.0,-3.6
CC(C)C[C@@H](CN)NC(=O)c1nc[nH]c1C(=O)N[C@@H](Cc1ccccc1)C(=O)CNC[C@H](C)NC(=O)c1nc[nH]c1C(=O)N[C@@H](CC(C)C)C(=O)O,21.5*,0.8,-1.6,9.2
Cc1ccc2c(c1)N(C(=O)CCC(=O)N1CCN(c3ccccn3)CC1)CCO2,0.6,0.3,-1.3,-5.2
O=C(NCC1CCCO1)C1CCN(C2CCN(CCCC3CCCC3)CC2)CC1 (stereo not given),22.5*,-3.1,-5.0,8.1
CCOC(=O)NC(=S)c1ccc[nH]1,22.5*,-8.7,1.1,-2.9
CCCN(C)C[C@H]1OCc2cnnn2CCCC(=O)N([C@H](C)CO)C[C@@H]1C,23.2*,-2.0,3.0,12.8
O=C(O)C1=C(C(=O)O)C2C=CC1C2,33.0*,-13.1,4.8,12.0
O=C(O)C1=NN(c2cc(Cl)c(S(=O)(=O)O)cc2Cl)C(=O)C1,30.9*,2.4,10.9,6.8
CN1C(=O)/C(=C/c2ccc(-c3ccccc3[N+](=O)[O-])o2)SC1=Nc1ccc(Cl)c(C(=O)O)c1,-0.8,6.5,2.5,-5.4
COCc1c(C(=O)N/N=C/c2ccc(C)o2)nnn1-c1nonc1N,25.2*,9.2,-0.4,0.1
CCNc1nc(SC(C)C(=O)OC)nc(N(C)C)n1 (stereo not given),-0.7,3.5,-5.1,0.8
CCCCn1c(N)c(N(CC(C)C)C(=O)C2=NN(c3ccccc3)C(=O)CC2)c(=O)[nH]c1=O,0.5,11.2,-1.8,-2.5
Cc1c(C=O)c(Cl)n(C)c(=O)c1C#N,-3.4,39.0*,4.4,-5.5
O=C(c1ccc(CS(=O)Cc2ccccc2Cl)o1)N1CCN(c2cccc(Cl)c2)CC1 (stereo not given),1.0,-22.1,4.1,-4.3
C[C@@H]1COc2cc(N3CCCCC3)ccc2S(=O)(=O)N1,21.8*,4.8,-1.0,9.7
CC(C)C[C@H](NC(=O)N1CCn2c1nc1ccccc12)C(=O)NCCc1ccccc1,51.6*,2.5,0.6,2.4
COc1nc(N)c(S(=O)(=O)c2ccccc2)cc1C#N,22.6*,-7.9,-3.8,-0.5
FC(F)(F)c1nc2cc3nc4ccccc4[nH]c3cc2n1,-14.3,-10.4,7.1,-17.6
COc1ccccc1N1CCN(C2CCCN(C(=O)c3ccoc3)C2)CC1 (stereo not given),4.7,-11.2,-5.2,-1.8
O=C1CSC(c2ccc([N+](=O)[O-])cc2)N1c1ccccc1F (stereo not given),2.3,-6.0,3.1,-0.2
Cc1ccccc1SCC(=O)Nc1ccc(N2CCOCC2)cc1,-2.5,-1.7,0.3,-0.3
O=C(CSc1nncs1)N1CCN(C(=O)c2ccco2)CC1,36.5*,2.4,-2.1,3.4
SMILES,UHRF1 MBD2 ctr,TDP2 inh,LEDGF integ inh,MBD2 DNA inh
O=C(O)c1cccc(-n2cccc2/C=C2/NC(=O)N(c3cccc(Cl)c3)C2=O)c1,27.4*,1.4,8.0,7.7
CC[C@]12c3[nH]c4ccccc4c3CCN1C(=O)C(CC(=O)NCCCN(C)C)C[C@@H]2C(=O)N1CCN(C(=O)c2ccco2)CC1 (stereo not given in full),-0.2,0.5,-0.2,7.5
C[C@@H]1CN([C@H](C)CO)C(=O)c2cc(C#CC3CCCCC3)cnc2O[C@H]1CN(C)Cc1cccnc1,23.3*,0.8,2.8,9.4
Cc1ccc2nc(-c3ccccc3)c(CN3CCN(c4ccccc4F)CC3)n2c1,22.7*,9.8,-0.1,-1.1
CC12COC3(P(=O)(c4ccccc4)c4ccccc4)CC1CCC23CP(=O)(c1ccccc1)c1ccccc1 (stereo not given),22.0*,-9.7,-1.5,11.2
O=C(O)c1ccccc1-c1cc2ccccc2[nH]1,-0.8,11.4,-0.6,1.0
CCC(c1nnnn1CC1CCCO1)N(CCN1CCOCC1)Cc1cc2cc(C)ccc2[nH]c1=O (stereo not given),-3.3,1.0,4.0,1.7
CCN1CCc2c(sc(NC(=O)c3ccc(S(=O)(=O)N4CCCC4)cc3)c2C(=O)NC)C1,7.9,-10.3,-3.3,6.8
CC(C)(C)SCCNS(=O)(=O)c1ccc(F)cc1,24.1*,-5.2,-1.5,0.8
Cc1cc(C)c2nc3sc(=Cc4ccc(-c5ccccc5C(=O)O)o4)c(=O)n3c2c1,24.2*,-0.9,9.1,7.3
O=C(Cc1cccc2ccccc12)NCC(=O)N1CCN(CC(=O)Nc2ccc(F)cc2)CC1,2.9,-9.8,6.2,-9.4
CC(=O)Nc1ccc(NC(=O)COC(=O)c2cc([N+](=O)[O-])ccc2N2CCOCC2)cc1,1.3,17.8,-1.2,-1.3
Cc1nnc(SCC(=O)NCc2ccco2)[nH]c1=O,0.5,1.7,0.5,1.3
Cc1cc(OCc2cn(CC(=O)c3ccc(O)cc3)nn2)ccc1[N+](=O)[O-],14.5,2.0,-2.9,2.1
O=C(Nc1ccccc1F)c1ccn[nH]1,74.9*,-4.4,-1.6,2.5
Cc1ccc(OCC(=O)Nc2nnc(S(=O)(=O)N3CCCCCC3)s2)cc1,-1.6,0.7,-4.6,-3.1
COc1cccc(N2CC(O)=C(c3nc4ccccc4s3)C2=N)c1,22.8*,-2.2,-3.3,-1.0
c1ccc(-c2csc(NC3=NCCCCC3)n2)cc1,2.9,-5.6,1.6,5.1
O=C1CCC(=O)N1CC1CC2CCC1C2 (stereo not given),3.8,-5.8,-0.3,-1.9
COc1cccc(N2CC(=O)Nc3c(oc4nc(-c5ccccc5)cc(C)c34)C2=O)c1,45.0*,-19.6,-5.3,-1.5
CCOc1ccc(CCNC(=O)c2[nH]c(C)c(C(C)=O)c2C)cc1OCC,6.2,-6.7,0.0,-2.8
CCOC(=O)c1c(C)[nH]c(C)c1S(=O)(=O)NCCN1CCN(c2cc(Cl)ccc2C)CC1,58.0*,-1.6,-0.9,2.3
O=C(CCC(=O)c1ccc(Cl)cc1)OCn1nnc2ccccc2c1=O,55.8*,-0.8,2.2,-2.3
COc1ccc(N=Cc2ccc(CNS(=O)(=O)c3ccc(Cl)cc3)o2)cc1,-0.6,-5.0,-1.3,-5.7
Cc1cc(NC(=O)CSc2ccc3nnc(CCNC(=O)c4ccccc4)n3n2)no1,-0.9,5.8,-4.2,-2.3
COc1ccc(CCNC(=O)c2c(C)cc(=O)oc2C)cc1OC,-2.9,-4.0,5.7,-7.7
CC(C)(C)S(=O)(=O)c1ccsc1C(=O)O,-3.0,10.4,-0.8,-4.6

# Screens from PubChem.
